Screening results from PubChem.
PPC-1+TRAIL kill = compounds killing PPC-1 cancer cells with TRAIL present, primary screen, TRAIL potentiator project, ATPLite luminescence, uHTS; PPC-1 cells + TRAIL, ATPLite viability luminescence; cell killing (% activity), % at 4 µM or 5 µM; actives 0.41% (n = 220,000); AID 1443, 2008;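 active = cell killing above 50% in the first pass at 4 µM, then a duplicate retest at 5 µM averaging 50% or more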;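 also: plate controls were cells with TRAIL plus DMSO for no effect and medium-only wells lacking cells for full effect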
C8 TRAIL sens = viability loss with TRAIL in NB7+C8 cells, primary screen, TRAIL sensitizer project, cell-based, ATPlite luminescence | inhibition (viability loss, TRAIL sensitization), % at 10 µM | actives 1% (n = 360,000);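 active = compounds causing at least 50% loss of cell viability in the single-dose screen, relative to plate controls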
FLuc inh counter = firefly luciferase enzyme inhibitors, primary screen, artefact control for luciferase-based inhibitor screens, biochemical, luminescence, ATPLite; Luciferin 4-monooxygenase (Photinus pyralis), P08659; 10 min; inhibition, % at 10 µM; actives 1.5% (n = 200,000);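 active = inhibition above about 50% when tested at 10 µM, limit read from the data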
Target sequence (P08659 whole entry, looked up): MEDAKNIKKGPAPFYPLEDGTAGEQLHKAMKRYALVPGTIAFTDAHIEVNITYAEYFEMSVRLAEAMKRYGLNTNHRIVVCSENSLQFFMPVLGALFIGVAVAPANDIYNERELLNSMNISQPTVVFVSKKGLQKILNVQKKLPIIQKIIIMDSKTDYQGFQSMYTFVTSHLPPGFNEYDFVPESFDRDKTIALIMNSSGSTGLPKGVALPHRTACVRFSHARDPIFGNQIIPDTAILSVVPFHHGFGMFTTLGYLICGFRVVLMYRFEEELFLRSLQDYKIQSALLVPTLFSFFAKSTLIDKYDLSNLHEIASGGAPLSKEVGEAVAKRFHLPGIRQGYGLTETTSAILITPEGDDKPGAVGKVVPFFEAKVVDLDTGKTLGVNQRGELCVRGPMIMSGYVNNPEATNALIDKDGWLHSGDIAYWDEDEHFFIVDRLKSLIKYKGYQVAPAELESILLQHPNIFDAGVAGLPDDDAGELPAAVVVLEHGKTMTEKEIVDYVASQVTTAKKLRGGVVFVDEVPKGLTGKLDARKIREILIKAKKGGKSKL
FLuc stim CS = FLuc activators, initial screening, artefact control for FLuc-dependent activation tests, biochemical, ATPlite luminescence | Luciferin 4-monooxygenase (Photinus pyralis), P08659 | ATPlite luciferase biochemical, 10 min; 0 = ATP-free wells, 1 = DMSO control | activation factor at 10 µM | 200,000 tested, under 10 active;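 active = luciferase activation factor, scaled between plate controls, of at least 2 with compound at 10 µM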
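System: Luciferase/luciferin detection reagent, cell-free biochemical luciferase assay | Medium: PBS buffer for ATP | Dosing: Test compounds dosed from 2 mM stocks in 100% DMSO | Timing: 10 min at ambient temperature | Signal: Luminescence measurement of luciferase light output | Evaluation: Luciferase activation, seen as luminescence increase over controls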
PPC1 cytotox = cytotoxicity in PPC-1 cells, confirmation, cytotoxicity control for TRAIL apoptosis potentiator project, cell-based, ATP content luminescence; PPC-1 viability, ATPlite luminescence, overnight; shares compounds with PPC-1+TRAIL kill; cytotoxicity, % at 5 µM; actives 50% (n = 1,200);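 active = reconfirmed compounds whose average cytotoxicity reaches 50% or more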;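 also: 0% = DMSO-treated cells and 100% = wells holding medium but no cells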
* hit, by the source's call; · = no result given. Only some compounds are listed: those with a hit (about 1.5% of all), similar ones and a draw of the others.

SMILES | PPC-1+TRAIL kill | C8 TRAIL sens | FLuc inh counter | FLuc stim CS | PPC1 cytotox
Cc1cc(OC(=O)c2ccc(S(=O)(=O)N3CCOCC3)cc2)c([N+](=O)[O-])c(=O)[nH]1 | -11 | -5 | -11 | 1.1 | 6
CN1CCN(C(=O)c2ccc(COc3ccc(C(C)(C)C)cc3)o2)CC1 | 22 | 11 | 27 | 0.7 | 22
Cc1ccc(C(=O)Nc2cc3ccccc3oc2=O)cc1 | 72* | 82* | 87* | 0.1 | 72*
CCCc1nc(SCc2ccc(OCC)cc2)n[nH]1 | · | -2 | · | · | ·
CC1CCc2c(C(=O)Nc3cccc(-c4nn[nH]n4)c3)csc2C1 (configuration not stated) | · | 7 | · | · | ·
CCOC(=O)/C(=C\c1ccccc1)C(=O)c1cc(C(C)=O)c(Nc2ccccc2)s1 | -20 | 6 | -6 | 1.1 | ·
C/C(=N\N1C(=O)c2ccccc2NC1c1ccco1)c1ccccc1O (configuration not stated) | 46 | 76* | 2 | 1 | 50*
O=C(O)[C@H](Cc1ccccc1)NC(=O)N1CCN(c2ccc(F)cc2)CC1 | -2 | -11 | · | · | ·
CCOc1ccc(C(=O)Nc2cc(C)ccn2)cc1 | 91* | 90* | 97* | 0 | 90*
O=C(COC(=O)c1ccc[nH]c1=O)Nc1cc(S(=O)(=O)N2CCCCCC2)ccc1Cl | · | -11 | · | · | ·
COc1cc2c(cc1OC)/C(=C/C(C)=O)OC2 | · | -6 | · | · | ·
c1ccc(-c2noc(-c3cccc4ccccc34)n2)cc1 | 0 | 9 | 19 | 0.8 | ·
C[C@H]1CN([C@@H](C)CO)C(=O)CCCn2cc(nn2)CO[C@@H]1CN(C)S(=O)(=O)c1ccc(C#N)cc1 | · | -8 | · | · | ·
O=C(O)c1ccc2nc(-c3ccccc3)sc2c1 | 22 | 18 | 44 | 0.6 | ·
CCOc1ccc(OCc2ccc(C(=O)N3CCCC3)o2)cc1 | 10 | 2 | 1 | 1 | ·
O=C(N/N=C/c1c(Cl)[nH]c2ccccc12)c1ccc2c(c1)OCCO2 | 65* | 66* | · | · | 64*
Cc1nc2cc(NC(=O)Nc3ccccc3Cl)ccc2n1C | 71* | 73* | 91* | 0.1 | 72*
CC1Cc2ccccc2N1S(=O)(=O)c1cnc(Cl)c(Cl)c1 (configuration not stated) | 50 | -4 | · | · | 45
CC(=O)Nc1nc(=O)c2ccccc2s1 | 2 | -7 | 1 | 1 | ·
COc1ccc(N=Nc2ccc(O)c3ncccc23)cc1 | 39 | 31 | · | · | 49
CS(=O)c1nc(-c2ccc(Br)cc2)cc(-c2ccccc2)c1C#N (configuration not stated) | 71* | 81* | -5 | 1 | 73*
O=C(CCN1CCN(CCO)CC1)Nc1ccc(F)c(F)c1 | -1 | -6 | -5 | 1.1 | 5
COC(=O)Cn1c(O)c(N=NC(=O)c2ccc3c(c2)OCO3)c2ccccc21 | 29 | 61* | 76* | 0.2 | 37
CC(C)NC(=O)COC(=O)c1cc(F)c(F)cc1Cl | 10 | 0 | -1 | 1 | 15
C/C(=N\NC(=O)c1ccc2c(c1)OCCO2)c1ccccc1 | 65* | 48 | · | · | 64*
SMILES | PPC-1+TRAIL kill | C8 TRAIL sens | FLuc inh counter | FLuc stim CS | PPC1 cytotox
Cc1ccc(NC2=C/C(=N\S(=O)(=O)c3cccs3)c3ccccc3C2=O)c(C)c1 | 52* | 96* | 6 | 0.9 | 54*
Cc1ccc(/C=C/c2nc3ccccc3s2)s1 | 85* | 67* | 91* | 0.1 | 83*
CN(C)c1ccc(/C=C/c2nc3ccccc3s2)cc1 | 81* | 92* | 93* | 0.1 | 81*
Oc1ccc(C=Nc2ccccc2-c2nc3ccccc3[nH]2)c(O)c1 | -2 | 6 | 31 | 0.7 | ·
Cc1[nH]n(-c2ccccc2)c(=O)c1C(C[N+](=O)[O-])c1ccc(Br)cc1 (configuration not stated) | 6 | 4 | -7 | 1.1 | 0
Cc1ccc(S(=O)(=O)Nc2cccc3ncccc23)s1 | 20 | 27 | -5 | 1.1 | 30
c1ccc2nc(-c3nc4ccccc4[nH]3)ccc2c1 | 87* | 90* | 94* | 0.1 | 84*
O=C(NCc1ccccn1)C(=O)N/N=C/c1ccc2c(c1)OCO2 | 4 | 1 | 6 | 0.9 | 9
O=C1C(Cl)=C(NCCN2CCCCC2)C(=O)c2ccccc21 | 48 | 92* | -6 | 1.1 | 46
Oc1ccc(-c2nnc(-c3ccc(O)cc3)nn2)cc1 | 53* | 64* | 78* | 0.2 | 54*
COc1ccc(C(C(=O)NCc2ccccc2)n2c(-c3ccccn3)nc3ccccc32)cc1 (configuration not stated) | · | -1 | · | · | ·
CCOc1ccc(C/C(N)=N/n2cnnc2)cc1 | 15 | -16 | -6 | 1.1 | 17
COc1ccc(N/C(=N\c2nc(C)cc(C)n2)NC(C)=O)cc1OC | 8 | -1 | -3 | 1 | ·
Cc1ccc(S(=O)(=O)Nc2nc(C)c(NC(=O)Nc3ccc(Cl)cc3Cl)s2)cc1 | 15 | -5 | -8 | 1.1 | ·
Cc1cc(C)c(C#N)c(SCc2nc3ccccc3c(=O)[nH]2)n1 | 80* | 77* | 38 | 0.6 | 79*
CCOc1ccc(-c2ccc(SCC(=O)Nc3nnc(CC)s3)nn2)cc1 | 70* | 67* | 65* | 0.3 | 68*
Cc1ccc(C(=O)N/N=C/c2ccc([N+](=O)[O-])s2)cc1 | 38 | 23 | -5 | 1 | 36
CC1CCCC(C)N1C(=O)COc1ccc(C(=O)N/N=C/c2ccc(C(=O)O)cc2)cc1 (configuration not stated) | -25 | -4 | -3 | 1 | ·
Nc1nc2ccccc2n1C(=O)c1ccccc1 | 62* | 77* | 90* | 0.1 | 62*
CCN(CC)C(=O)CN(c1cc2c(cc1OC)oc1ccccc12)S(=O)(=O)c1ccccc1 | -8 | 0 | -8 | 1.1 | -19
CN1CCN(NC(=O)c2cccc(C(F)(F)F)c2)CC1 | 12 | -12 | · | · | ·
CSc1ccc(/C=C/C(=O)NC(=O)c2ccccc2O)cc1 | 60* | 52* | 86* | 0.1 | 62*
Cn1c2ccc(Cl)cc2c2nc3ccccc3nc21 | 6 | 6 | -4 | 1 | 21
Clc1ccc(CSc2nc3ccncc3[nH]2)cc1 | 94* | 92* | 97* | 0 | 93*
C=CCNC(=O)/C(=C/c1cccc([N+](=O)[O-])c1)NC(=O)c1ccccc1 | 2 | 3 | -7 | 1.1 | 6
SMILES | PPC-1+TRAIL kill | C8 TRAIL sens | FLuc inh counter | FLuc stim CS | PPC1 cytotox
Cc1cccc(NC(=O)c2ccc3c(c2)OCCO3)n1 | · | 38 | · | · | ·
CCc1nnc(NC(=O)[C@@H](NC(=O)c2cccc(S(=O)(=O)N(CC)CC)c2)C(C)C)s1 | 19 | -8 | 1 | 1 | ·
COc1cc(/C=C/CNC[C@H]2O[C@@H](n3cnc4c(=O)[nH]c(N)nc43)[C@H](O)[C@@H]2O)ccc1O | · | -5 | · | · | ·
Cc1ccc(S(=O)(=O)NCC(C)n2cncn2)cc1C (configuration not stated) | · | 8 | · | · | ·
COc1cc(C(=O)N/N=C(\c2ccccc2)c2ccccn2)cc(OC)c1OC | 26 | 31 | -6 | 1.1 | 29
CC(C)(C)c1ccc(-c2noc(CCC(=O)N3CCOCC3)n2)cc1 | 45 | 64* | 83* | 0.2 | 37
